Experimental data from ChEMBL document CHEMBL1949633, “Novel morpholine ketone analogs as potent histamine H3 receptor inverse agonists with wake activity” (Bioorg Med Chem Lett, 2012).
Blank lines part the entries; values can stand above or below the compound they belong to. The source made the active and inactive calls. The rule behind the calls is not given here.

Experiments:
[1] = biological target: Histamine H3 receptor (Homo sapiens, UniProt Q9Y5N1); assay: Displacement of [3H]NAMH from human histamine H3 receptor
[2] = biological target: Histamine H3 receptor (Rattus norvegicus, UniProt Q9QYN8); assay: Displacement of [3H]NAMH from rat histamine H3 receptor
Outline: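 Radioligand binding with [3H]NAMH in membranes from cells transfected with human or rat H3 receptor. Ki values averaged from at least two determinations; assay-to-assay variation typically within 2.5-fold.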

[3] = Ratio of drug uptake in rat brain to plasma at 10 mg/kg, ip measured after 1 hr; assay type: ADME, organism-based; parameters: dose 10 mg/kg, route intraperitoneal; conditions: read-out: BPR
Outline: (§1)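 Male-unspecified rats dosed 10 mg/kg ip in 0.5% methylcellulose, 0.2% Tween 80 in water; brain concentration (ng/g) measured at 1, 4, 6 and 24 h post dose. Brain-to-plasma ratio taken at 1 h.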

[4] = system: Rattus norvegicus; assay: AUC (0 to 6 hrs) in rat at 5 mg/kg, po; assay type: ADME, organism-based, Plasma; parameters: time < 6 hr, dose 5 mg/kg, route oral; conditions: in vivo
[5] = system: Rattus norvegicus; assay: Effect on sleep-awake cycle in EEG/EMG Sprague-Dawley rat model assessed as increase in rapid eye movement sleep at 30 mg/kg, ip after 4 hrs; assay type: functional, organism-based; parameters: dose 30 mg/kg
[6] = Drug uptake in rat brain at 10 mg/kg, ip measured after 1 hr; assay type: ADME, organism-based; parameters: dose 10 mg/kg, route intraperitoneal; conditions: read-out: Drug uptake; outline: as §1
[7] = system: Rattus norvegicus; assay: Effect on sleep-awake cycle in ip dosed EEG/EMG Sprague-Dawley rat model assessed as wake promotion after 4 hrs; assay type: functional, organism-based
[8] = system: Rattus norvegicus; assay: Effect on sleep-awake cycle in EEG/EMG Sprague-Dawley rat model assessed as increase in slow-wave sleep at 30 mg/kg, ip after 4 hrs; assay type: functional, organism-based; parameters: dose 30 mg/kg
[9] = system: Rattus norvegicus; assay: Effect on sleep-awake cycle in EEG/EMG Sprague-Dawley rat model assessed as wake promotion at 60 mg/kg, ip after 4 hrs relative to control; assay type: functional; conditions: route intraperitoneal
Outline: (§2)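 Male Sprague Dawley rats were surgically implanted for chronic EEG and EMG recording and dosed ip at 10, 30 or 60 mg/kg or with vehicle. Line 2 is read as cumulative time awake over 4 h post-dose (4 h AUC), or percent time awake. Line 1 is theta-range EEG power (~6–9 Hz, FFT amplitude) at 1 h. n = 7-8/group; Dunnett's test versus vehicle.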

[10] = system: Rattus norvegicus; assay: Effect on sleep-awake cycle in EEG/EMG Sprague-Dawley rat model assessed as increase in EEG theta range at 30 to 60 mg/kg, ip after 1 hr; assay type: functional; conditions: dose mg/kg 30-60; route intraperitoneal; outline: as §2
[11] = biological target: T1, Cytochrome P450 1A2 (Homo sapiens, UniProt P05177); assay: Inhibition of CYP1A2; assay type: ADME
T1 sequence (P05177 whole entry): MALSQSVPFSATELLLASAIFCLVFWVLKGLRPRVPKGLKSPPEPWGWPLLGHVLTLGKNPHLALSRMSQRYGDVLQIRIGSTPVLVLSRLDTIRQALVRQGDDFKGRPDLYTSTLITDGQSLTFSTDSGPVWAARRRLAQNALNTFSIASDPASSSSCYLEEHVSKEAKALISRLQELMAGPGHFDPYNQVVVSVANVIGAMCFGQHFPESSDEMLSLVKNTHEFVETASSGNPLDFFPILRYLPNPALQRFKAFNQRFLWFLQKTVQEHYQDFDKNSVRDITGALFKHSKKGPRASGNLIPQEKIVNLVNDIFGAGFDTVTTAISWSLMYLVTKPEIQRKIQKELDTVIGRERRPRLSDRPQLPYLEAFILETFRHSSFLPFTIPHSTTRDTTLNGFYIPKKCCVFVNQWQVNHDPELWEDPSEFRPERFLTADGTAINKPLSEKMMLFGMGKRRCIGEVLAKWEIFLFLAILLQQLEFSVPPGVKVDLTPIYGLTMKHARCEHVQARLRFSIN

[12] = biological target: Cytochrome P450 2D6 (Homo sapiens, UniProt P10635); assay: Inhibition of CYP2D6; assay type: ADME
[13] = system: Rattus norvegicus; assay: Effect on sleep-awake cycle in EEG/EMG Sprague-Dawley rat model assessed as change in EEG theta frequency at 30 to 60 mg/kg, ip after 1 hr; assay type: functional, organism-based
[14] = system: Rattus norvegicus; assay: Effect on sleep-awake cycle in ip dosed EEG/EMG Sprague-Dawley rat model assessed as wake promotion time at 30 mg/kg, ip (reference value: 101 +/- 7 mins); assay type: functional; conditions: route intraperitoneal
[15] = biological target: Nischarin (Rattus norvegicus) (UniProt Q4G017); assay: Inhibition of rat imidazoline I2 receptor at 10 uM
Outline: (§3)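 Selectivity panel of 70 GPCRs, ion channels and enzymes run by a contract screening service; percent inhibition at 10 µM test concentration.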

[16] = biological target: Cytochrome P450 2C19 (Homo sapiens, UniProt P33261); assay: Inhibition of CYP2C19; assay type: ADME
[17] = biological target: Sigma non-opioid intracellular receptor 1 (Homo sapiens) (UniProt Q99720); assay: Inhibition of human sigma 1 receptor at 10 uM; outline: as §3
[18] = system: Rattus norvegicus; assay: Effect on sleep-awake cycle in EEG/EMG Sprague-Dawley rat model assessed as wake promotion at 60 mg/kg, ip after 4 hrs; assay type: functional; conditions: route intraperitoneal
[19] = system: Rattus norvegicus; assay: Effect on sleep-awake cycle in EEG/EMG Sprague-Dawley rat model assessed as increase in slow-wave sleep at 60 mg/kg, ip after 4 hrs; assay type: functional, organism-based; parameters: dose 60 mg/kg
[20] = biological target: Cytochrome P450 2C9 (Homo sapiens, UniProt P11712); assay: Inhibition of CYP2C9; assay type: ADME
[21] = biological target: Cytochrome P450 3A4 (Homo sapiens, UniProt P08684); assay: Inhibition of CYP3A4; assay type: ADME
[22] = system: Rattus norvegicus; assay: Toxicity in EEG/EMG Sprague-Dawley rat model assessed as adverse EEG activity at 10 to 60 mg/kg, ip; assay type: organism-based; parameters: dose 10-60 mg/kg, route intraperitoneal; conditions: in vivo
[23] = system: Rattus norvegicus; assay: Effect on sleep-awake cycle in ip dosed EEG/EMG Sprague-Dawley rat model assessed as wake promotion time at 10 mg/kg, ip (reference value: 101 +/- 7 mins); assay type: functional; conditions: route intraperitoneal
[24] = system: Rattus norvegicus; assay: Effect on sleep-awake cycle in ip dosed EEG/EMG Sprague-Dawley rat model assessed as wake promotion time at 60 mg/kg, ip (reference value: 101 +/- 7 mins); assay type: functional; conditions: route intraperitoneal
[25] = system: Rattus norvegicus; assay: Effect on sleep-awake cycle in EEG/EMG Sprague-Dawley rat model assessed as increase in rapid eye movement sleep at 60 mg/kg, ip after 4 hrs; assay type: functional, organism-based; parameters: dose 60 mg/kg
[26] = Aqueous solubility of the compound at pH 7.4; assay type: physicochemical; conditions: aqueous medium
[27] = system: Rattus norvegicus; assay: Effect on sleep-awake cycle in EEG/EMG Sprague-Dawley rat model assessed as sleep rebound at 10 to 60 mg/kg, ip up to 22 hrs; assay type: functional, organism-based
[28] = Oral bioavailability in rat at 5 mg/kg; assay type: ADME, organism-based; conditions: in vivo
Outline: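 Rats received 5 mg/kg po in 50% Tween 80, 40% propylene carbonate and 10% propylene glycol. The iv comparison dose was formulated in 3% DMSO, 30% solutol and 67% phosphate-buffered saline.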

[29] = Half life in mouse liver microsomes; assay type: ADME, Microsome
[30] = Half life in human liver microsomes; assay type: ADME, Microsome
[31] = Half life in dog liver microsomes; assay type: ADME, Canis lupus familiaris, Microsome
[32] = Half life in rat liver microsomes; assay type: ADME, Microsome
[33] = Drug uptake in rat brain at 10 mg/kg, ip measured after 4 hrs; assay type: ADME, organism-based; parameters: dose 10 mg/kg, route intraperitoneal; conditions: read-out: Drug uptake; outline: as §1
[34] = system: Brain; assay: Drug uptake in rat brain at 10 mg/kg, ip measured after 24 hrs; assay type: ADME, organism-based; parameters: dose 10 mg/kg, route intraperitoneal; conditions: in vivo; outline: as §1
[35] = Drug uptake in rat brain at 10 mg/kg, ip measured after 6 hrs; assay type: ADME, organism-based; parameters: dose 10 mg/kg, route intraperitoneal; conditions: read-out: Drug uptake; outline: as §1

Sequence of Histamine H3 receptor (Homo sapiens, UniProt Q9Y5N1) (Q9Y5N1 whole entry): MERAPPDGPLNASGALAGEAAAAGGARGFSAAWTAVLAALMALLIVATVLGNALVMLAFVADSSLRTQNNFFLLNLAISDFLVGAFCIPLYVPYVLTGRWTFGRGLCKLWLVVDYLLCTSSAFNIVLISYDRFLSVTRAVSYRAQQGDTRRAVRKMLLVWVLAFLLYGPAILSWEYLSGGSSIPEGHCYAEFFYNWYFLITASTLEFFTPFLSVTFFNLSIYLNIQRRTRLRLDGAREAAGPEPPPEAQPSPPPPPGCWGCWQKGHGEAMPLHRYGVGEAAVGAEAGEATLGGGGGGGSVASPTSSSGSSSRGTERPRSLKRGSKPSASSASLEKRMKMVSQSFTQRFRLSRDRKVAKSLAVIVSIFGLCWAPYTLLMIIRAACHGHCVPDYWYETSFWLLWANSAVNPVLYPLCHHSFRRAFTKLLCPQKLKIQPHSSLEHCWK
Sequence of Histamine H3 receptor (Rattus norvegicus, UniProt Q9QYN8) (Q9QYN8 whole entry): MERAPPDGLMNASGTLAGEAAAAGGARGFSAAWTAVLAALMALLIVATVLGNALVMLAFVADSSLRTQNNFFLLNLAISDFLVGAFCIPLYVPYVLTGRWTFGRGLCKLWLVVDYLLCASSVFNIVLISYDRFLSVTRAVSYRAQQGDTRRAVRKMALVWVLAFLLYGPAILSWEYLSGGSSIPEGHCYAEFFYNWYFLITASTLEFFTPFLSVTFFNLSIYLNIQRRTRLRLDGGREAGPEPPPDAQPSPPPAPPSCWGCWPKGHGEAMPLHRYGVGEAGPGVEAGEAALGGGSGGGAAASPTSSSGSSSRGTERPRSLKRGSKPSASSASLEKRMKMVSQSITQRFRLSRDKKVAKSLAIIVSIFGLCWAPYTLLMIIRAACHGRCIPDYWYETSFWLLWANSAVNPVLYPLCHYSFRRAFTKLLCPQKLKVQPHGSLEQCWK
Sequence of Cytochrome P450 2C9 (P11712 whole entry): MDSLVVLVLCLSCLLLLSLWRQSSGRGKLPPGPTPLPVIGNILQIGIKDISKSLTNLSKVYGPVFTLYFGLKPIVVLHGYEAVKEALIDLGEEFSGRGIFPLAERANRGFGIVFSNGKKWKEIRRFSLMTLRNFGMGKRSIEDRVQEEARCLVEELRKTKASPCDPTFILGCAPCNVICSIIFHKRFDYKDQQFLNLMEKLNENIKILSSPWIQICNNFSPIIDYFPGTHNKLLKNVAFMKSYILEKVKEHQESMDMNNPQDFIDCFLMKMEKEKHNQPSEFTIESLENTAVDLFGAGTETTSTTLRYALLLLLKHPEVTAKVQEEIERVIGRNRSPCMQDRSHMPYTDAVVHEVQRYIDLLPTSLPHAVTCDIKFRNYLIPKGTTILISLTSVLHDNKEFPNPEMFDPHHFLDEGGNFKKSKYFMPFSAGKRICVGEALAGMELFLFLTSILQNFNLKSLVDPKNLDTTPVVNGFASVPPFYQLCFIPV
Sequence of Cytochrome P450 2D6 (P10635 whole entry): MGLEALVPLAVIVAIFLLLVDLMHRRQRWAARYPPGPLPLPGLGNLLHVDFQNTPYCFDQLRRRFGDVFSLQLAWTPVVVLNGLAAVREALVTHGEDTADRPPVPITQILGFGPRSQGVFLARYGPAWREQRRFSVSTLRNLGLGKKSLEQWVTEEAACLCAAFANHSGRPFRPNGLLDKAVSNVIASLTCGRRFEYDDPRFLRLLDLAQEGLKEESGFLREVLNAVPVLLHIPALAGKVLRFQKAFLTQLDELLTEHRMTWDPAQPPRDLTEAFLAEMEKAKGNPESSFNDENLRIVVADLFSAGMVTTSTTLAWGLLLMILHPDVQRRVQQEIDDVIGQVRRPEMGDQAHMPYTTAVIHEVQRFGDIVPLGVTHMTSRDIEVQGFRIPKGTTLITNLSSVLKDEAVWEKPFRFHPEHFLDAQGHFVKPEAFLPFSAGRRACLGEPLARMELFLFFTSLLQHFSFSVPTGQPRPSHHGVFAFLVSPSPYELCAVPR
Sequence of Nischarin (Rattus norvegicus) (Q4G017 whole entry): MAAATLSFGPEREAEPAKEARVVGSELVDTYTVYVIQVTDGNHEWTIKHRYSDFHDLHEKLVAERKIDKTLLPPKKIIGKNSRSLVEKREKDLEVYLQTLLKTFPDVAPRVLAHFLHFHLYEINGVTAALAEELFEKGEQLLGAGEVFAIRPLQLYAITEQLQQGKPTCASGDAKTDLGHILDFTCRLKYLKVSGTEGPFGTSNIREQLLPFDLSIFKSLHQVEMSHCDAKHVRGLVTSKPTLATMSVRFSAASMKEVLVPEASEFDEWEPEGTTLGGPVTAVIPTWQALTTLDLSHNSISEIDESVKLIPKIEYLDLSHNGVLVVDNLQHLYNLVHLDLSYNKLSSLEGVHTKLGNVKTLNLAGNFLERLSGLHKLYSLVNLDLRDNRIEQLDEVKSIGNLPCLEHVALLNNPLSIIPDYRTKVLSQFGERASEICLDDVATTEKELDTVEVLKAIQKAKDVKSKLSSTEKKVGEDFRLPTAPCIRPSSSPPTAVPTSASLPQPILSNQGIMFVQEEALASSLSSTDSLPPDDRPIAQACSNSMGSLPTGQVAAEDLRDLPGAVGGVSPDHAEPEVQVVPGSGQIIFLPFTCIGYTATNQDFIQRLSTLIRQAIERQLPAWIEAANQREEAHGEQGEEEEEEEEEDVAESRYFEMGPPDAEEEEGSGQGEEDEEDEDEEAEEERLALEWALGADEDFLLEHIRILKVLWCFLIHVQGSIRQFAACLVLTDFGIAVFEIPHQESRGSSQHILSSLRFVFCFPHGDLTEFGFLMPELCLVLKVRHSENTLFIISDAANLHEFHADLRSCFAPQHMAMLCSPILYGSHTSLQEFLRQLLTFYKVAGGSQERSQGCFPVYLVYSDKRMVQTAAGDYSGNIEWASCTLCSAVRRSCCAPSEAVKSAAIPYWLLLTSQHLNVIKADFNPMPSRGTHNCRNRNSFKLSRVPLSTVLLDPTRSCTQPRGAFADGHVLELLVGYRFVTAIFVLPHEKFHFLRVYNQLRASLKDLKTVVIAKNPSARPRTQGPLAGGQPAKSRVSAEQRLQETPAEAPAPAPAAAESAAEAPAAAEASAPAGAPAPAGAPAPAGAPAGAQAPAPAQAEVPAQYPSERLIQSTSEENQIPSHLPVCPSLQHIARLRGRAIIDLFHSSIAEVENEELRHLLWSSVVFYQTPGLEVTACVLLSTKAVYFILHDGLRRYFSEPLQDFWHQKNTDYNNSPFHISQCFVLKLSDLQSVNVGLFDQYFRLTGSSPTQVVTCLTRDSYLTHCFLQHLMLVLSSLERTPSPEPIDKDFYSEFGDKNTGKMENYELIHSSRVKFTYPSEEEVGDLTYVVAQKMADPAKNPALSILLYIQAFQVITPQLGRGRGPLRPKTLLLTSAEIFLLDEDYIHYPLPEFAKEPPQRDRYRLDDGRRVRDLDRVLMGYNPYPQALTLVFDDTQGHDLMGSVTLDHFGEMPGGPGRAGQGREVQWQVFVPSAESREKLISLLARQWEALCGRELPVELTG
Sequence of Cytochrome P450 2C19 (P33261 whole entry): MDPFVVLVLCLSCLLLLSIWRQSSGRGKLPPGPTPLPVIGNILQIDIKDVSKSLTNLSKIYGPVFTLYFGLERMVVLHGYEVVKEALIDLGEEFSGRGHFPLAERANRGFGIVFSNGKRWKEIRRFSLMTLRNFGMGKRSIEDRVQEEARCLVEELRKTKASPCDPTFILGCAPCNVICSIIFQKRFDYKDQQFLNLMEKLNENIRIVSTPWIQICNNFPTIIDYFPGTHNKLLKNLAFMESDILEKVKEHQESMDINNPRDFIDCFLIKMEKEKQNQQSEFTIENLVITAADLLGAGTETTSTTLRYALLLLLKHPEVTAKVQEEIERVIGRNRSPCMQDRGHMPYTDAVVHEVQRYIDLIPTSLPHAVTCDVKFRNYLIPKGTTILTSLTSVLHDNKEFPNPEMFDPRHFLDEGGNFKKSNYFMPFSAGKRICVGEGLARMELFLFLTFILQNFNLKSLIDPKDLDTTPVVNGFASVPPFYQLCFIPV
Sequence of Sigma non-opioid intracellular receptor 1 (Homo sapiens) (Q99720 whole entry): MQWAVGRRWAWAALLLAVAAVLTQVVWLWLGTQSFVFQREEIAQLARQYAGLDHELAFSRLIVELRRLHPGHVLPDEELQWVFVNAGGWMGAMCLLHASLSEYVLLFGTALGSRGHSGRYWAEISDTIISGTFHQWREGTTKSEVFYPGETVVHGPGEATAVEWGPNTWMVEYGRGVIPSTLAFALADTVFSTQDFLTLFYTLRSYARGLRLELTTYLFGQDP
Sequence of Cytochrome P450 3A4 (P08684 whole entry): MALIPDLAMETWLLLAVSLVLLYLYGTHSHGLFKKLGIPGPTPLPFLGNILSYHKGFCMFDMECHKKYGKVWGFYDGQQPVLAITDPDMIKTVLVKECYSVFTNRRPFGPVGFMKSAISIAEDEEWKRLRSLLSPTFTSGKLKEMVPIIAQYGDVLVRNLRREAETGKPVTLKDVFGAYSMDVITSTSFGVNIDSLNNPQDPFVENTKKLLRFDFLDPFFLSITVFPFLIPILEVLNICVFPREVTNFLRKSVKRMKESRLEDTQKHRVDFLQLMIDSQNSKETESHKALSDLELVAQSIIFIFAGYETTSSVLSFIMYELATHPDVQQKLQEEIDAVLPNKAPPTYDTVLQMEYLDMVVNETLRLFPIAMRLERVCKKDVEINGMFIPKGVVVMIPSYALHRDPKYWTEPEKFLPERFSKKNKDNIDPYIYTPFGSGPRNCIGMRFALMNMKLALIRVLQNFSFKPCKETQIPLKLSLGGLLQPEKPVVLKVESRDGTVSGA

SMILES: COC[C@@H]1CCCN1CCCOc1ccc(C(=O)CN2CCOCC2)cc1
Ki [1]: > 3000 nM
Ki [2]: > 3000 nM

SMILES: C[C@@H]1CCCN1CCCOc1ccc(C(=O)C(C)(C)N2CCOCC2)cc1
half-life [29]: > 40 min
half-life [30]: 8 min
Ki [1]: 9 nM
Ki [2]: 33 nM
half-life [31]: 10 min
half-life [32]: 9 min

SMILES: Cc1cc(OCCCN2CCC[C@H]2C)ccc1C(=O)CN1CCOCC1
Ki [1]: 19 nM
Ki [2]: 244 nM

SMILES: C[C@@H]1CN(CC(=O)c2ccc(OCCCN3CCC[C@H]3C)cc2)C[C@H](C)O1
Ki [1]: 10 nM
Ki [2]: 78 nM

SMILES: O=C(CN1CCCCC1)c1ccc(OCCCN2CCCC2)cc1
Ki [1]: 32 nM
Ki [2]: 174 nM

SMILES: CC(C(=O)c1ccc(OCCCN2CCC[C@H]2C)cc1)N1CCOCC1 (stereo partly specified)
half-life [29]: > 40 min
half-life [30]: > 40 min
Ki [1]: 8 nM
Ki [2]: 105 nM
half-life [31]: > 40 min
half-life [32]: > 40 min

Now from value to compound, other results behind:

Kp at 1 h [3]: 30.7
AUC [4]: 109 ng·h/mL
concentration at 1 h [6]: 3770 ng/g
Ki [2]: 50 nM
IC50 [11]: > 30000 nM
IC50 [12]: > 30000 nM
inhibition [15]: 67%
IC50 [16]: > 30000 nM
inhibition [17]: 78%
IC50 [20]: > 30000 nM
IC50 [21]: > 30000 nM
solubility [26]: > 145 µg/mL
bioavailability [28]: 14%
SMILES: C[C@@H]1CCCN1CCCOc1ccc(C(=O)CN2CCOCC2)cc1
Activity [5]: Active
Activity [7]: Dose-dependent effect
Activity [8]: Active
fold change (FC) [9]: 2.2
fold change (FC) [10]: 2
Activity [13]: inactive
Time [14]: 163 min
Activity [18]: 93%
Activity [19]: Active
Activity [22]: Non-toxic
Time [23]: 118 min
Time [24]: 222 min
Activity [25]: Active
Activity [27]: inactive

Ki [1]: 106 nM
Ki [2]: 594 nM
SMILES: O=C(CN1CCOCC1)c1ccc(OCCCN2CCCC2)cc1

Ki [1]: 66 nM
Ki [2]: 440 nM
SMILES: O=C(CN1CCOCC1)c1ccc(OCCCN2CCCCC2)cc1

Ki [1]: > 1000 nM
Ki [2]: > 1000 nM
SMILES: CC1(C)CCCN1CCCOc1ccc(C(=O)CN2CCOCC2)cc1

concentration at 1 h [6]: 3930 ng/g
Ki [2]: 56 nM
concentration at 4 h [33]: 1610 ng/g
Drug uptake [34]: Not Active
concentration at 6 h [35]: 955 ng/g
SMILES: CC1CCCN1CCCOc1ccc(C(=O)CN2CCOCC2)cc1 (racemic)

Ki [2]: 885 nM
SMILES: C[C@H]1CCCN1CCCOc1ccc(C(=O)CN2CCOCC2)cc1

Ki [1]: 1170 nM
Ki [2]: > 3000 nM
SMILES: COC[C@H]1CCCN1CCCOc1ccc(C(=O)CN2CCOCC2)cc1
